Data: the array DNA melting data of Ke et al. (doi:10.1101/2024.01.08.574731)

Key:
[1] = melting temperature; fluorescence melt of hairpins on a sequencing array, two-state fit, raised by 9.35 °C to match UV melts; conditions: sodium 0.088 M
Summary of the method: (§1)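 With Cy3 and quencher oligos annealed, library hairpins on a sequenced MiSeq flow cell were imaged for Cy3 fluorescence in 50 mM Na-HEPES pH 8.0, 25 mM NaCl, in 2.5 °C steps up to 60 °C. Melting temperature and folding enthalpy were derived from bootstrapped two-state fits of signals normalised to pre-quench Cy3 and to control constructs. Four replicates were combined by inverse variance, with fitted temperatures raised by 9.35 °C to match UV melts.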

[2] = folding enthalpy; higher = less favourable; fluorescence melt of hairpins on a sequencing array, two-state fit; conditions: sodium 0.088 M
Summary of the method: as §1

Sequence	Tm [1]	folding enthalpy [2]
GCGATGCCTCGC ((((....))))	50.4 °C	-20.5 kcal/mol
GCGATGCGAAAGCATTGC ((.((((....)))).))	68.7 °C	-43.9 kcal/mol
GCGATGCGAAAGCCCCGC (((..((....))..)))	43.9 °C	-20.5 kcal/mol
GCGATGCGTCGC ((((....))))	64.5 °C	-20.1 kcal/mol
GCGATGGGAAACTGTCGC ((((..(....)..))))	49.2 °C	-47.3 kcal/mol
GCGATGGTCGC ((((...))))	47.8 °C	-7.34 kcal/mol
GCGATGTGTCGC ((((....))))	57 °C	-28.6 kcal/mol
GCGATGTTTCGC ((((....))))	51.4 °C	-22.9 kcal/mol
GCGATTACGAAAGTACGC (((..(((....))))))	43.4 °C	-26 kcal/mol
GCGATTAGTCGC ((((....))))	51.4 °C	-26.7 kcal/mol
GCGATTCATCGC ((((....))))	58.3 °C	-30.1 kcal/mol
GCGATTCGAAAGAACCGC (((.(((....))).)))	53.1 °C	-38.6 kcal/mol
GCGATTCGTCGC ((((....))))	54.5 °C	-28.4 kcal/mol
GCGATTGAAAAATCGC ((((((....))))))	64.8 °C	-40.7 kcal/mol
GCGATTGCTCGC ((((....))))	52.5 °C	-14.3 kcal/mol
GCGATTGGAAACGATTGC ((.((.(....).)).))	36.4 °C	-26.7 kcal/mol
GCGATTTCGAAAGAACGC (((..(((....))))))	36.9 °C	-24.2 kcal/mol
GCGCAACGAAAGTTCGC (((.(((....))))))	54.9 °C	-32 kcal/mol
GCGCAAGCGAAAGCTCGC (((..(((....))))))	45.7 °C	-12.8 kcal/mol
GCGCAAGGAAACTTGTGC ((.((((....)))).))	54.9 °C	-48.9 kcal/mol
GCGCACCGAAAGGTTCGC (((.(((....))).)))	61.4 °C	-40.3 kcal/mol
GCGCACGAAAGTGAACGC ((((((....)))..)))	54.5 °C	-31.2 kcal/mol
GCGCACGAAAGTGGACGC ((((((....)))..)))	55.4 °C	-32.7 kcal/mol

Sequence	Tm [1]	folding enthalpy [2]
GCGCACGAAAGTGTCGC ((((((....))).)))	64.2 °C	-27.6 kcal/mol
GCGCACGGAAACGCGCAC (.((.((....)).)).)	52.4 °C	-13.7 kcal/mol
GCGCAGCCGAAAGGCCGC (((..(((....))))))	57.9 °C	-16.7 kcal/mol
GCGCAGCGAAAGCCTCGC (((..((....))..)))	42.1 °C	-8.27 kcal/mol
GCGCAGCGAAAGCGTCGC (((..((....))..)))	58.9 °C	-13.3 kcal/mol
GCGCAGCGAAAGCTATGC ((..(((....)))..))	39.3 °C	-7.11 kcal/mol
GCGCAGCGAAAGCTCTGC ((..(((....)))..))	38.5 °C	-7.6 kcal/mol
GCGCAGGCGAAAGCCCGC (((..(((....))))))	60.1 °C	-16.7 kcal/mol
GCGCAGGGAAACCTACGC (((.(((....))).)))	50.1 °C	-39.9 kcal/mol
GCGCAGGGAAACCTGCAC (.(((((....))))).)	47.6 °C	-12.7 kcal/mol
GCGCATGCGAAAGCACGC (((..(((....))))))	54.6 °C	-13.7 kcal/mol
GCGCATGGAAACACACGC (((..((....))..)))	29.6 °C	-19.4 kcal/mol
GCGCCCCGAAAGGGCCGC (((.(((....))).)))	61.2 °C	-19.8 kcal/mol
GCGCCCGAAAGGGACGC ((((((....))).)))	68.1 °C	-27.1 kcal/mol
GCGCCCGAAAGGGCACGC ((((((....)))..)))	63.3 °C	-13.4 kcal/mol
GCGCCCGAAAGGGGCCGC ((((((....)))..)))	61.4 °C	-16.4 kcal/mol
GCGCCGCCGAAAGGCCGC (((..(((....))))))	56.3 °C	-15.2 kcal/mol
GCGCCGCGAAAGCCCCGC (((..((....))..)))	39 °C	-17.7 kcal/mol
GCGCCGCGAAAGCCGTGC ((.(.((....)).).))	52.1 °C	-20.5 kcal/mol
GCGCCGCGAAAGCGAAGC ((..(((....)))..))	64.8 °C	-32 kcal/mol
GCGCCGCGAAAGCGATGC ((..(((....)))..))	60.8 °C	-19.4 kcal/mol
GCGCCGCGAAAGCGCAGC ((..(((....)))..))	59.8 °C	-14.1 kcal/mol
GCGCCGCGAAAGCTCCGC (((..((....))..)))	44.9 °C	-16.8 kcal/mol

Sequence	Tm [1]	folding enthalpy [2]
GCGCCGGGAAACCAGCGC ((((.((....)).))))	59.1 °C	-44.5 kcal/mol
GCGCCGTCGAAAGACCGC (((..(((....))))))	50.8 °C	-23.1 kcal/mol
GCGCGCCGAAAGGCCCGC (((.(((....))).)))	68.5 °C	-32.2 kcal/mol
GCGCGCGAAAGCGCACGC ((((((....)))..)))	67 °C	-11.7 kcal/mol
GCGCGCGAAAGCGGTCGC ((((((....)))..)))	63.6 °C	-16.1 kcal/mol
GCGCGGACGAAAGTCCGC (((..(((....))))))	63.7 °C	-5.59 kcal/mol
GCGCGGCGAAAGCAGAGC ((.(.((....)).).))	63.8 °C	-25.1 kcal/mol
GCGCGGCGAAAGCAGGGC ((.(.((....)).).))	63.2 °C	-19.8 kcal/mol
GCGCGGCGAAAGCAGTGC ((.(.((....)).).))	65.5 °C	-29.1 kcal/mol
GCGCGGCGAAAGCATCGC (((..((....))..)))	57.5 °C	-20.6 kcal/mol
GCGCGGCGAAAGCCAGGC ((..(((....)))..))	54.4 °C	-14.1 kcal/mol
GCGCGGCGAAAGCCCGGC ((..(((....)))..))	59.7 °C	-12.8 kcal/mol
GCGCGGCGAAAGCCTGGC ((..(((....)))..))	47.9 °C	-15.3 kcal/mol
GCGCGGCGAAAGCGACGC (((..((....))..)))	63.2 °C	-15.2 kcal/mol
GCGCGGCGAAAGCGGAGC ((.(.((....)).).))	60.4 °C	-22.5 kcal/mol
GCGCGGCGAAAGCGGTGC ((.(.((....)).).))	65.2 °C	-31.2 kcal/mol
GCGCGGCGAAAGCTGGGC ((.(.((....)).).))	67.2 °C	-32.4 kcal/mol
GCGCGGTCGAAAGACCGC (((..(((....))))))	67 °C	-5.31 kcal/mol
GCGCGTCGAAAGACCGC (((.(((....))))))	67.3 °C	-32.8 kcal/mol
GCGCGTCGAAAGACTCGC (((.(((....))).)))	58.4 °C	-38.7 kcal/mol
GCGCGTGGAAACATGCGC ((((.((....)).))))	67.9 °C	-40.2 kcal/mol
GCGCGTTCGAAAGAACGC (((..(((....))))))	68 °C	-6.28 kcal/mol
GCGCTACGAAAGTACGC (((.(((....))))))	55.3 °C	-32.2 kcal/mol

Sequence	Tm [1]	folding enthalpy [2]
GCGCTAGGAAACTGGTGC ((.(.((....)).).))	44.3 °C	-28.9 kcal/mol
GCGCTCCGAAAGGAACGC (((.(((....))).)))	65 °C	-46.8 kcal/mol
GCGCTCGAAAGAGCTCGC ((((((....)))..)))	47.8 °C	-14.4 kcal/mol
GCGCTCGGAAACGAACGC (((.(((....))).)))	55.7 °C	-38.5 kcal/mol
GCGCTGCCGAAAGGCCGC (((..(((....))))))	58.5 °C	-17.8 kcal/mol
GCGCTGCGAAAGCAAAGC ((..(((....)))..))	60 °C	-17.7 kcal/mol
GCGCTGCGAAAGCAACGC (((.(((....))).)))	61.5 °C	-49 kcal/mol
GCGCTGCGAAAGCACCGC (((.(((....))).)))	53.9 °C	-46.8 kcal/mol
GCGCTGCGAAAGCACTGC ((..(((....)))..))	41 °C	-16.8 kcal/mol
GCGCTGCGAAAGCCACGC (((..((....))..)))	52.7 °C	-19.7 kcal/mol
GCGCTGCGAAAGCCCCGC (((..((....))..)))	41.5 °C	-22.5 kcal/mol
GCGCTGCGAAAGCCGAGC ((.(.((....)).).))	50.8 °C	-23.2 kcal/mol
GCGCTGCGAAAGCCGGGC ((.(.((....)).).))	50.9 °C	-20.5 kcal/mol
GCGCTGCGAAAGCGCCGC (((..((....))..)))	61.6 °C	-9.61 kcal/mol
GCGCTGCGAAAGCGTCGC (((..((....))..)))	59.7 °C	-25.4 kcal/mol
GCGCTGGCGAAAGCCCGC (((..(((....))))))	55.5 °C	-17 kcal/mol
GCGCTGGGAAACCAACGC (((.(((....))).)))	52.7 °C	-47.8 kcal/mol
GCGCTTCCGAAAGGACGC (((..(((....))))))	52 °C	-20.3 kcal/mol
GCGCTTGGAAACAAGCAC (.(((((....))))).)	45.7 °C	-15.2 kcal/mol
GCGCTTGGAAACAGGTGC ((.(.((....)).).))	40.6 °C	-28.5 kcal/mol
GCGGAACCCCGC ((((....))))	51.3 °C	-21 kcal/mol
GCGGAACCCGC ((((...))))	53.8 °C	-20.8 kcal/mol
GCGGAACCGAAAGGTCGC (((..(((....))))))	54.7 °C	-27.7 kcal/mol
